Laboratory results as given in ChEMBL document CHEMBL4308845, “Allosteric Activation of Striatal-Enriched Protein Tyrosine Phosphatase (STEP, PTPN5) by a Fragment-like Molecule” (J Med Chem, 2019).
pKd: −log10 of the molar value. The source made the active and inactive calls. The rule behind the calls is not given here.

Columns and labels:
[1] = target: T1, Tyrosine-protein phosphatase non-receptor type 5 (Mus musculus) (UniProt P54830); experiment: Activation of mouse STEP PTP domain (244 to 539 residues) expressed in Escherichia coli BL21(DE3) at 500 uM using biotin-pFyn peptide substrate after 60 mins by AlphaLISA assay
T1 sequence (whole entry): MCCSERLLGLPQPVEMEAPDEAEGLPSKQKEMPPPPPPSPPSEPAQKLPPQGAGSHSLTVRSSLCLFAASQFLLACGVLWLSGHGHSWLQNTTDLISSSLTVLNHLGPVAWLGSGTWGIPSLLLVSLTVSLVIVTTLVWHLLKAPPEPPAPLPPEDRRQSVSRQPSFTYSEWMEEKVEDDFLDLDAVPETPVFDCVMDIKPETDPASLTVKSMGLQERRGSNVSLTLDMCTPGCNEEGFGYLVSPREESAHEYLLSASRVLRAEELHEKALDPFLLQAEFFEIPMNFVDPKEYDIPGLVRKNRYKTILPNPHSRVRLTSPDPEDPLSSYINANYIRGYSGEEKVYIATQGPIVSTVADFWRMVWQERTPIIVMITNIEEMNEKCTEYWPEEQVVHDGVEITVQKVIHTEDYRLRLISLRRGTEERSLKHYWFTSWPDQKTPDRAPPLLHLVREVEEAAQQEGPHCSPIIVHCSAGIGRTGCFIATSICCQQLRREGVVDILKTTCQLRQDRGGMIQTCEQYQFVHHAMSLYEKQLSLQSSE

[2] = target: T2, Tyrosine-protein phosphatase non-receptor type 5 (Homo sapiens, UniProt P54829); experiment: Binding affinity to human 15N-labeled STEP PTP domain (281 to 563 residues) expressed in Escherichia coli OD2 by 1H,15N TROSY NMR spectral analysis
T2 sequence (P54829 whole entry): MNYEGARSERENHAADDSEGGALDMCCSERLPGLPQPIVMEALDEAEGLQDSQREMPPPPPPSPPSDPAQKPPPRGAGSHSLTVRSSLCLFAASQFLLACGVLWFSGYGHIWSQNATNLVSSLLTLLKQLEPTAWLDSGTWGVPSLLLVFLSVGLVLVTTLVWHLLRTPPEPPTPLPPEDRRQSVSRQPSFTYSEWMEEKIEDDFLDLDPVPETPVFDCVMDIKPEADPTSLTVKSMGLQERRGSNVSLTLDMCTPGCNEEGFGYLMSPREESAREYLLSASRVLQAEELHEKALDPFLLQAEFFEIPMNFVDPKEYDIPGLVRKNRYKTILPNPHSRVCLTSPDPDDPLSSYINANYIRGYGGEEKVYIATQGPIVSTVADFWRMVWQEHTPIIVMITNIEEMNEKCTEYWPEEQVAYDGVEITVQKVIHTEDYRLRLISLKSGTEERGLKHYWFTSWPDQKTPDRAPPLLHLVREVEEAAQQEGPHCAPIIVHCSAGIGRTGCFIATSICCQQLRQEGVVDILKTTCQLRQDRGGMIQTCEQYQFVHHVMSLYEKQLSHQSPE
Summary of the method: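 40 μM ¹⁵N-labeled STEP PTP domain (expressed in ¹⁵N OD2 medium) in 20 mM Tris-d11, 100 mM NaCl, 1 mM TCEP, pH 7.4, 8% D₂O, with 500 μM ligand and 1% DMSO-d₆ at 298 K. 2D spectra of 192 transients were compared by hand with the protein reference spectrum.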

Activity [1]: Active
pKd [2]: 4.42
SMILES: N=C(N)Nc1cc(C2CCNCC2)cc(C(F)(F)F)c1
